B1: NELF-E aptamer (parent)
chain: CCCAACGACUGCCGAGCGAGAUUACGCUUGAGCGCCCCACUGAGGAUGCCCACGGGCGAUUGGGGCACGG

Variants of: B1
Test: HiTS-RAP
Conditions: with NELF-E (Drosophila)
Outline: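 Aptamer DNA templates carrying a T7 promoter and ter site were sequenced on an Illumina GAIIx flowcell, then transcribed in situ by T7 RNA polymerase and halted by GST-Tus (30 minutes, 37°C). Clusters were imaged after 30-minute room-temperature equilibration with NELF-E-mOrange at 0.064 to 1000 nM in HEPES binding buffer, and only the first binding curve was used. Intensities were normalised to sequencing intensity and averaged per sequence. Kd came from weighted Hill fits, keeping fits with variance below 1,000,000.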

Variant | Kd [nM]
CCCAAGGACUGCCGAGCGAGAUUACACUUGAGCGCCCCACUGAGGAUGCCCACGGGCGAUUGGGGCACGG | 4.39
CCCAAGGACUGCCGAGCGAGAUUACUCUUGAGCGCCCCACUGAGGAUGCCCACGGGCGAUUGGGGCACGG | 5.54
CCCAAGGACUGCCGAGCGAGAUUACGCUUGAGCGCCCCACUGAGGAUGCCUACGGGCGAUUGGGGCACGG | 7.16
CCCAAGGACUGCCGAGCGAGAUUACGCUUGAGCGCCCCACUGAGGAUGCCCACGGGCGAUUGGGGAACGG | 5.34
CCCAAGGACUGCCGAGCGAGAUUACGCUUGAGCGCCCCACUGAGGAUGCCCACGGGCGAUUGGGGUACGG | 5.41
CCCAAGGACUGCCGAGCGAGAUUACGCUUGAGCGCCCCACUGAGGAUGCCCACGGGCGACUGGGGCACGG | 10.3
CCCAAGGACUGCCGAGCGAGAUUACGCUUGAGCGCCCCACUGAGGAUGCCCACGGGCGAAUGGGGCACGG | 10.9
CCCAAGGACUGCCGAACGAGAUUACGCUUGAGCGCCCCACUGAGGAUGCCCACGGGCGAUUGGGGCACGG | 5.84
CCCAAGGACUGCCGAUCGAGAUUACGCUUGAGCGCCCCACUGAGGAUGCCCACGGGCGAUUGGGGCACGG | 6.81
CCCAAGGACUGCCGAGCGAGAUUACGCUUGAGCGCCCCACUGAGGAUACCCACGGGCGAUUGGGGCACGG | 11.6
CCCAAGGACUGCCGAGCGAGAUUACGCUUGAGCGCCCCACUGAGGAUUCCCACGGGCGAUUGGGGCACGG | 5.75
CCCAAGGACUGCCGAGCGAGAUUACGCUUGAGCGCCCCACUGAGGAUGCCCACGGGCGAUUGGGACACGG | 4.46
CCCAAGGACUGCCGAGCGAGAUUACGCUUGAGCGCCCCACUGAGGAUGCCCACGGGCGAUUGGGUCACGG | 6.3
CCCAAGGACUGCCGAGCGAGAUUACGCUUGAGCGCCCCACUGAGGAUGCCCACUGGCGAUUGGGGCACGG | 9.57
CCCAAGGACUGCCGAGCGAGAUUACGCUUGAGCGCCCCACUGAGGAUGCCCACAGGCGAUUGGGGCACGG | 12.5
CCCAAGGACUGCCGAGCGAGAUCACGCUUGAGCGCCCCACUGAGGAUGCCCACGGGCGAUUGGGGCACGG | 4.4
CCCAAGGACUGCCGAGCGAGAUAACGCUUGAGCGCCCCACUGAGGAUGCCCACGGGCGAUUGGGGCACGG | 5.12
CCCAAGGACUGCCGAGCGAGAUGACGCUUGAGCGCCCCACUGAGGAUGCCCACGGGCGAUUGGGGCACGG | 4.81
CCCAAGGACUGCCGAGCGAGAUUACGCUUGAGCGCCCCACUGAGGAUGUCCACGGGCGAUUGGGGCACGG | 20.2
CCCAAGGACUGCCGAGCGAGAUUACGCUUGAGCGCCCCACUGAGGAUGGCCACGGGCGAUUGGGGCACGG | 8.75
CCCAAGGACUGCCGAGCGAGAUUACGCUUGAGCGCCCCACUGAGGAGGCCCACGGGCGAUUGGGGCACGG | 6.93
CCCAAGGACUGCCGAGCGAGAUUACGCUUGAGCGCCCCACUGAGGAAGCCCACGGGCGAUUGGGGCACGG | 10.5
CCCAAGGACUGCCGAGCGAGAUUACGCUUGAGCGCCCCACUGAGGAUGCCCAGGGGCGAUUGGGGCACGG | 7.67
CCCAAGGACUGCCGAGCGAGAUUACGCUUGAGCGCCCCACUGAGGAUGCCCAUGGGCGAUUGGGGCACGG | 4.15
CCCAAGGACUGCCUAGCGAGAUUACGCUUGAGCGCCCCACUGAGGAUGCCCACGGGCGAUUGGGGCACGG | 6.12
CCCAAGGACUGCCAAGCGAGAUUACGCUUGAGCGCCCCACUGAGGAUGCCCACGGGCGAUUGGGGCACGG | 5.15

Variant | Kd [nM]
CCCAAGGACUGCCGAGCGAGAUUACGCUUGAGCGCCCCAUUGAGGAUGCCCACGGGCGAUUGGGGCACGG | 70.3
CCCAAGGACUGCCGAGCGAGACUACGCUUGAGCGCCCCACUGAGGAUGCCCACGGGCGAUUGGGGCACGG | 5.08
CCCAAGGACUGCCGAGCGAGAGUACGCUUGAGCGCCCCACUGAGGAUGCCCACGGGCGAUUGGGGCACGG | 5.09
CCCAAGGACUGCCGAGCGAGAUUACGCUUGAGCGCCCCACUGAGGAUGCCCACGGGCGAUUGGCGCACGG | 6.39
CCCAAGGACUGCCGAGCGAGAUUACGCUUGAGCGCCCCACUGAGGAUGCCCACGGGCGAUUGGAGCACGG | 7.6
CCCAAGGACUGCCGAGCGAGAUUACGCUUGAGCGCCCCACUGAGGAUGCCCACGGGCGAUUGGUGCACGG | 6.35
CCCAAGGACUGCCGAGCGAGAUUACGCUAGAGCGCCCCACUGAGGAUGCCCACGGGCGAUUGGGGCACGG | 5.51
CCCAAGGACUGCCGAGCGAGAUUACGCUCGAGCGCCCCACUGAGGAUGCCCACGGGCGAUUGGGGCACGG | 4.69
CCCAAGGACUGCCGAGCGAGAUUACGCUGGAGCGCCCCACUGAGGAUGCCCACGGGCGAUUGGGGCACGG | 4.97
CCCAAGUACUGCCGAGCGAGAUUACGCUUGAGCGCCCCACUGAGGAUGCCCACGGGCGAUUGGGGCACGG | 5.56
CCCAAGAACUGCCGAGCGAGAUUACGCUUGAGCGCCCCACUGAGGAUGCCCACGGGCGAUUGGGGCACGG | 6.58
CCCAAGCACUGCCGAGCGAGAUUACGCUUGAGCGCCCCACUGAGGAUGCCCACGGGCGAUUGGGGCACGG | 7.44
CCCAAGGACUGCCGAGCGAGAUUACGCUUGAACGCCCCACUGAGGAUGCCCACGGGCGAUUGGGGCACGG | 4.6
CCCAAGGACUGCCGAGCGAGAUUACGCUUGAGCGCCCCACUGAGGAUGCCCACGGGCUAUUGGGGCACGG | 6.94
CCCAAGGACUGCCGAGCGAGAUUACGCUUGAGCGCCCCACUGAGGAUGCCCACGGUCGAUUGGGGCACGG | 4.89
CCCAAGGACUGCCGAGCGAGAUUACGCUUGAGCGCCCCACUGAGGAUGCCCACGGACGAUUGGGGCACGG | 8.34
CCCAAGGACUGCCGAGCGAGAUUACGCUUGAGCGCCCCACUGAGGAUGCCCACGGGUGAUUGGGGCACGG | 6.1
CCCAAGGACUGCCGAGCGAGAUUACGCUUGAGCGCCCCACUGAGGAUGCCCACGGGGGAUUGGGGCACGG | 6.54
CCCAAGGACUGCCGAGCGAGAUUACGCUUGAGCGCCCCACUAAGGAUGCCCACGGGCGAUUGGGGCACGG | 40.3
CCCAAGGACUGCCGAGCGAGAUUACGCUUGAGCGCCCCACUUAGGAUGCCCACGGGCGAUUGGGGCACGG | 13.8
CCCAAGGACUGCCGAGCGAGAUUACGCGUGAGCGCCCCACUGAGGAUGCCCACGGGCGAUUGGGGCACGG | 6.54
CCCAAGGACUGCCGAGCGAGAUUACGCAUGAGCGCCCCACUGAGGAUGCCCACGGGCGAUUGGGGCACGG | 5.13
CCCAAGGACUGCCGAGCGAGAUUACGCCUGAGCGCCCCACUGAGGAUGCCCACGGGCGAUUGGGGCACGG | 9
CCCAAGGACUGCCGAGCGAGAUUACGCUUGAGCGCCCCACUGAGUAUGCCCACGGGCGAUUGGGGCACGG | 9.94
CCCAAGGACUGCCGAGCGAGAUUACGCUUGAGCGCCCCACUGAGAAUGCCCACGGGCGAUUGGGGCACGG | 91
CCCAAGGACGGCCGAGCGAGAUUACGCUUGAGCGCCCCACUGAGGAUGCCCACGGGCGAUUGGGGCACGG | 4.77

Variant | Kd [nM]
CCCAAGGACAGCCGAGCGAGAUUACGCUUGAGCGCCCCACUGAGGAUGCCCACGGGCGAUUGGGGCACGG | 5.16
CCCAAGGACCGCCGAGCGAGAUUACGCUUGAGCGCCCCACUGAGGAUGCCCACGGGCGAUUGGGGCACGG | 5.34
CCCAAGGACUUCCGAGCGAGAUUACGCUUGAGCGCCCCACUGAGGAUGCCCACGGGCGAUUGGGGCACGG | 5.8
CCCAAGGACUACCGAGCGAGAUUACGCUUGAGCGCCCCACUGAGGAUGCCCACGGGCGAUUGGGGCACGG | 6.31
CCCAAGGACUGCCGAGCGAGAUUACGCUUUAGCGCCCCACUGAGGAUGCCCACGGGCGAUUGGGGCACGG | 6.84
CCCAAGGACUGCCGAGCGAGAUUACGCUUAAGCGCCCCACUGAGGAUGCCCACGGGCGAUUGGGGCACGG | 4.52
CCCAAGGACUGCCGAGCGAGAUUACGCUUGAGCGCCCCACAGAGGAUGCCCACGGGCGAUUGGGGCACGG | 103
CCCAAGGACUGCCGAGCGAGAUUACGCUUGAGCGCCCCACCGAGGAUGCCCACGGGCGAUUGGGGCACGG | 64.8
CCCAAGGACUGCCGAGCGAGAUUACGCUUGAGCGCCCCACGGAGGAUGCCCACGGGCGAUUGGGGCACGG | 5.12
CCCAAGGACUGCCGAGCGAGAUUACGCUUGAGCGCCCCACUGAUGAUGCCCACGGGCGAUUGGGGCACGG | 8.75
CCCAAGGACUGCCGAGCGAGAUUACGCUUGAGCGCCCCACUGAAGAUGCCCACGGGCGAUUGGGGCACGG | 61
CCCAAGGACUGCCGAGCGAUAUUACGCUUGAGCGCCCCACUGAGGAUGCCCACGGGCGAUUGGGGCACGG | 6.34
CCCAAGGACUGCCGAGCGAAAUUACGCUUGAGCGCCCCACUGAGGAUGCCCACGGGCGAUUGGGGCACGG | 6.35
CCCAAGGACUGCCGAGCGAGAUUACGCUUGAGCGCCCCACUGAGGAUGCCCACGAGCGAUUGGGGCACGG | 6.61
CCCAAGGACUGCCGAGCGAGAUUACGCUUGAGCGCCCCACUGAGGAUGCCCACGUGCGAUUGGGGCACGG | 6.23
CCCAAGGACUGCCGAGCGAGAUUACGCUUGAGCGCCCCACUGAGGAUGCCCACGGGCGAUUGUGGCACGG | 10.8
CCCAAGGACUGCCGAGCGAGAUUACGCUUGAGCGCCCCACUGAGGAUGCCCACGGGCGAUUGAGGCACGG | 19.7
CCCAAGGACUGCCGAGCAAGAUUACGCUUGAGCGCCCCACUGAGGAUGCCCACGGGCGAUUGGGGCACGG | 4.48
CCCAAGGACUGCCGAGCUAGAUUACGCUUGAGCGCCCCACUGAGGAUGCCCACGGGCGAUUGGGGCACGG | 6.37
CCCAAGGACUGCCGAGCGAGAUUACGCUUGAGCACCCCACUGAGGAUGCCCACGGGCGAUUGGGGCACGG | 8
CCCAAGGACUGCCGAGCGAGAUUACGCUUGAGCUCCCCACUGAGGAUGCCCACGGGCGAUUGGGGCACGG | 5.79
CCCAAGGACUGCCGAGCGAGAUUACGCUUGAGCGCCCCACUGAGGAUGCCCACGGGCGAUUAGGGCACGG | 21.9
CCCAAGGACUGCCGAGCGAGAUUACGCUUGAGCGCCCCACUGAGGAUGCCCACGGGCGAUUUGGGCACGG | 7.26
CCCAAGGACUGCCGAGCGAGAUUACGCUUGAGCGCCCCACUGAGGAUGCUCACGGGCGAUUGGGGCACGG | 16.1
CCCAAGGACUGCCGAGCGAGAUUACGCUUGAGCGCCCCACUGAGGAUGCGCACGGGCGAUUGGGGCACGG | 5.53

Source: the RNAGym collection of RNA variant scans (doi:10.1038/nmeth.2970)
